Measured values from ChEMBL document CHEMBL4513216, “Probing the Open Global Health Chemical Diversity Library for Multistage-Active Starting Points for Next-Generation Antimalarials” (ACS Infect Dis, 2020).

Assay: Toxicity liver stage against HepG2, at 10uM
Assay type: cell-based
Set-up: test concentration 10 uM, cell line HepG2-A16-CD81EGFP
Conditions: human, HepG2-A16-CD81EGFP cells; read-out: INHIBITION
Summary of the method: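 Uninfected HepG2-A16-CD81EGFP cells, 3 × 10^3 per well, 1536-well, plated on prespotted compound at 10 μM final, parasite-free screening media added to match infected plates; puromycin 10 μM positive, DMSO 0.5% negative; run in parallel with 48 h PbLuc assay at 37 °C, 5% CO2; viability by CellTiter-Glo luminescence, normalized to controls.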

SMILES	cytotoxicity at 10 µM [%]
O=C1CC(N2CCN(c3ccc(F)cc3)CC2)C(=O)N1Cc1cccs1 (stereo not given)	-0.31
CN1CCC(N2CC[C@H](c3nc4ccc(C(F)(F)F)cc4[nH]3)C2)CC1	-10.2
Cc1ccc(-c2ccc(=O)n(CC(=O)Nc3nccs3)n2)cc1	-10.2
Cc1cccc2nc(CSCC(=O)Nc3nnc(C(C)C)s3)cc(=O)n12	-3.95
CC(=O)N1N=C(c2ccco2)OC1C(=O)N(C)CCc1ccccc1 (stereo not given)	-0.0253
COc1cc2nc(C)n(CC(=O)NCCC(C)C)c(=O)c2cc1OC	-3.79
CSc1sc2c(O)cc(=O)[nH]c2c1C(N)=O	-2.1
COc1cccc2c1ccn2CCC(=O)Nc1c2c(nn1C)CSC2	5.11
CC(=O)Nc1nc2c(s1)CN(CC(=O)Nc1ccc(C)c(Cl)c1)CC2	-6.17
COc1ccc(-n2nnc(C(=O)NCC3CCCCC3)n2)cc1	1.01
O=C(c1nnn(-c2ccccc2F)c1-c1ccccn1)N1CCSCC1	1.32
Cc1csc(NC(=O)C2CSCCC(=O)N2)n1 (stereo not given)	4.14
c1ccc(COCC2CNCc3nccn3C2)nc1 (stereo not given)	14.4
CS(=O)(=O)N1Cc2nc(C(=O)NCc3ccccc3)oc2C1	-3.46
CCN(CC)c1ccc2ccc(C(=O)NC3CC3)cn12	-2.6
CNC(=O)[C@H]1C[C@@H]2CN(C(=O)c3cscn3)C[C@@H]2N1S(C)(=O)=O	-5.17
CCn1cc(S(=O)(=O)N2CCN(S(=O)(=O)c3ccc(Br)s3)CC2)c(C)n1	4.64
COCc1nc(N(C)C)ncc1C(=O)NC(C)c1ccccc1 (stereo not given)	6.03
CC(C)(C)NC(=O)[C@@H]1CNC[C@]12Cc1ccccc1C(=O)N2	-0.42
COCC1CN(C(C)=O)CCN(c2cc(C)ncn2)C1 (stereo not given)	4.96
O=C(O)C1(Cc2cc(-c3ccc(F)cc3F)no2)CCOCC1	3.37
CC(C)NC(=O)c1cc(-c2ccc(S(C)(=O)=O)cc2)nc2c1cnn2C	4.21

SMILES	cytotoxicity at 10 µM [%]
O=C(N1CCOCC1)N1CCN(c2ccc(Cl)nn2)C(=O)C1	8.57
COc1ncc(C(F)(F)F)c(C(=O)O)c1Cl	16.7
O=C(O)c1cc(NS(=O)(=O)c2ccccc2F)ccc1N1CCSCC1	-5.27
O=C(O)CCCc1ccc2c(c1)CC(=O)N2	1.51
CC(C)CCC(=O)N1CCN(C(=O)c2ccc3nccn3c2)CC1	7.42
O=C(c1cnc(NCc2sccc2Br)c(Cl)c1)N1CCCCC1	6.36
CN1CCC(NC(=O)c2cc(Cl)cc(Br)c2O)C1=O (stereo not given)	4.84
CC(=O)N1CCCN(C(=O)NC(C)Cn2ccnc2)CC1 (stereo not given)	4.52
N#CC1COCCN1S(=O)(=O)c1ccc(F)c(Br)c1 (stereo not given)	4.43
O=C1CCCN1CCCN1CCCC1Cn1cccn1 (stereo not given)	-1.82
N#Cc1ccc(CN2CCN(c3ccncc3Cl)CC2=O)cc1	4.64
Cc1cc(CN(C)C(=O)NC(C)Cc2ccc(O)cc2)no1 (stereo not given)	4.93
Cc1ccccc1CCCN(C)S(C)(=O)=O	5.41
CCn1cc(C(=O)N(C)Cc2c(F)cccc2Cl)cn1	-4.66
CC(=O)N1CCC(C(=O)N2CCC(=Cc3cccc(F)c3)CC2)CC1	3.5
N#Cc1cccc(S(=O)(=O)NC(=O)c2csc(-c3ccco3)n2)c1	4.34
COC(CNC(=O)c1ccoc1)c1cccc(Cl)c1 (stereo not given)	3.3
Cc1nc(-c2ccco2)ccc1C(=O)NCCCN1CCOCC1	-4.02
CCCc1noc(CCC(=O)N2CCN(C)CC2c2ccccc2)n1 (stereo not given)	-7.47
CCCNC(=O)CNC(=O)c1scnc1C	8.86
CCc1nnc2n1CCN(CC(=O)N(CC)C1=CCCCC1)C2	-0.0192
Cc1cccc(NC(=O)[C@@H]2CCCN2Cc2nnc(C(C)C)n2C)n1	5.81

SMILES	cytotoxicity at 10 µM [%]
Cc1ccccc1N1CCN(C(=O)c2cccnc2-n2cncn2)CC1	8.35
N#Cc1cccnc1NCCNC(=O)N1CCCC(N2CCCC2)C1 (stereo not given)	7.61
CCCN1CCC(CNC(=O)N2CCCC2c2c(C)n[nH]c2C)CC1 (stereo not given)	-0.686
O=C(NCCOc1ncc(Cl)cc1Cl)c1ccoc1	0.191
CCN(Cc1nnsc1Cl)C(C)c1ccc(C#N)cc1 (stereo not given)	18.9
CC(C)Nc1cccc(CNC(=O)N2CCCC2)c1	1.98
COc1ccccc1C(=O)N1CCC(O)(c2cccc(C)c2C)CC1	12.1
CCc1ccc(CCC(=O)NCc2nnc[nH]2)cc1	7.47
CC1CN(C(=O)c2ccnc(OCCN(C)C)c2)c2ccccc21 (stereo not given)	-0.343
CCS(=O)(=O)CCN1CCN(C(C)c2cccnc2)CC1 (stereo not given)	8.65
CC(C)(C)OC(=O)N1CC(CC(=O)NCc2ccnc(C3CC3)c2)C1	5.54
O=C(Nc1ccccn1)C1CCN(Cc2cc3c(cc2O)OCO3)CC1	7.19
Cc1csc(C2(NCc3csc(C4CC4)n3)CCCC2)n1	4.32
CC(C1CC1)N(CC(=O)NC(=O)NC1CC1)C1CC1 (stereo not given)	4.84
CCn1c(CN2CCOC(Cn3cncn3)C2)nc2c(F)cccc21 (stereo not given)	-5.42
Cc1csc(CN2CC(CO)Oc3ccccc32)n1 (stereo not given)	6.62
O=C(Nc1cccs1)NC(CCCO)c1ccccc1 (stereo not given)	9.18
O=C1C(Nc2nccn3cnnc23)CCCN1c1ccccc1Cl (stereo not given)	9.05
O=C(Cc1ccccn1)N1CCN(CC2CC2)c2ncccc2C1	1.34
Cn1c(-c2ccc(F)cc2)cn2cc(C(=O)N3CCC(N)C3)nc2c1=O (stereo not given)	4.43
Cc1cccc2cc(C(=O)N3CCC(F)(F)CC3)n(C)c12	3.76
CC1(C)CNC(=O)c2nc(CCN3CCCCC3CO)[nH]c2C1 (stereo not given)	-3.24

SMILES	cytotoxicity at 10 µM [%]
O=C1CCC2(CCN(CC[C@H](O)c3ccccc3)CC2)CN1CCO	-4
CCN1CC2(CCC1=O)CCN(Cc1cc(F)ccc1Cl)CC2	6.58
Cc1n[nH]c(C)c1CCN(C)c1ccc(-c2nc(C3CC3)no2)cn1	2.08
CCc1[nH]c2ccc(CNc3cncc(C(=O)N(C)C)n3)cc2c1C	7.59
CCCn1c(C)c(CC(=O)N[C@H](C)C(=O)OC)c2c1CC(C)(C)CC2=O	-2.06
Cc1cc(C(=O)N2CCC3(CC(=O)NC3=O)C2)c(-c2ccccc2)o1 (stereo not given)	-3.15
COc1nc2c(cc1C(=O)NCc1noc(Cc3cccs3)n1)CCC2	-6.36
Cc1ccc(C(=O)NCCC2CN(c3cnn(C)c(=O)c3)CCO2)s1 (stereo not given)	-1.38
O=C(c1cccc(O)c1)N1C[C@@H](CN2CCCCC2)[C@@H](CO)C1	-2.88
CCN(C)C[C@@H]1CN(C(=O)NC2CCCCC2)C[C@@H]1CO	-1.53
O=C(NCCc1c[nH]cn1)c1ccccc1C1CCNC1 (stereo not given)	12.8
Cc1nc(C(F)(F)F)nc(N2CCC(O)(C(=O)O)CC2)c1C	10.4
Cc1nc(-c2cc(Cl)c3c(c2)CC(CN)O3)c[nH]1 (stereo not given)	-12.2
Cc1cc(C)n2nc(CC(=O)N[C@H]3C[C@H]4CN(C)CCN4C3)nc2n1	-2.9
CC(C)Nc1cc(N2CCC(n3cc(C4CC4)nn3)CC2)ncn1	7.88
O=C(c1coc(CN2CCN(c3ccccc3F)CC2)n1)N1CCCC1	19.2
Cc1cc(C)n(-c2ccc(C(=O)NCc3cncn3CC(C)C)cc2)n1	-4.04
O=C1OCCN1Cc1ncnn1Cc1c(F)cccc1Cl	-1.26
Cc1noc(C)c1CN1C[C@@H](NS(=O)(=O)N(C)C)[C@H](C(C)C)C1	3.61
CC(C)n1ccnc1C1CCCN(c2ccccn2)C1 (stereo not given)	1.28
COc1ccc(CN(C)[C@@H]2CN(C(=O)c3cccs3)C[C@H]2O)cc1	-0.619
Cn1cc(CCNC(=O)NCc2ccc3c(c2)OCCO3)cn1	-10.7

SMILES	cytotoxicity at 10 µM [%]
Cc1cnn(CC2CCCN2C(=O)c2cccc3[nH]ncc23)c1 (stereo not given)	-10.8
Cc1ccc(C(=O)NS(=O)(=O)c2ccccc2C)c(=O)[nH]1	-8.48
Cc1cc(OCC(=O)N2CCCC(c3ccn[nH]3)C2)no1 (stereo not given)	0.0241
Cn1cnc2c1CCN(CCS(=O)(=O)c1ccccc1)C2	-3.32
Cc1nc(C)n(CC2CN(CCCOc3ccccc3C)CCO2)n1 (stereo not given)	5.63
CC(O)CN1CCC(CNCc2cccc(C(N)=O)c2)CC1 (stereo not given)	-8.99
Cc1nc(C)n(CC2CCCN2Cc2cscn2)n1 (stereo not given)	-2.05
CCn1cc(CN2C[C@@H]3CCCN3C[C@@H]2CCSC)cn1	-13.9
CC(C)N(C)Cc1cnc2n1CCN(C(=O)Cc1ccccn1)C2	-0.405
CN(C)CCNC(=O)C1Cc2nc(-c3ccccc3)sc2N1CC1CC1 (stereo not given)	5.15
O=C(CO[C@@H]1CC[C@H]2[C@H]1OCCN2c1ncccn1)N1CCCC1	-7.58
Cc1cc(C(=O)N2CCC3(CC2)COCCN(c2cccnc2)C3)[nH]n1	-2.66
Cn1nc(Cn2cccc2)c2c1CN(Cc1ccoc1)C2	2.96
CCC1=N[C@@]2(CC[C@@H]3CN(CC4CC4)C[C@@H]32)C(=O)N1C	0.153
c1ccc(CO[C@@H]2C[C@H]3CN(c4ncccn4)CCN3C2)nc1	-7.49
NC(=O)N1CCC2(CCN(Cc3ccccn3)C2=O)C1 (stereo not given)	3.39
COCCN1CCO[C@@H]2CN(Cc3ccc(C)s3)C[C@@H]2C1	-8.81
CS(=O)(=O)N1C[C@H]2CCCN(Cc3cccs3)[C@H]2C1	7.69
Cc1noc(C)c1CN1CCO[C@H]2CN(C(=O)N3CCCC3)C[C@H]21	8.01
NC1CCC(NC(=O)c2ccc3nc(-c4ccc(F)cc4)cn3c2)CC1 (stereo not given)	-17.7
CC1CCN(c2nc3cn(-c4ccc(F)cc4)c(=O)c-3c[nH]2)CC1	3.47
O=C1NCC2(CCC(C(=O)N3CCC(O)CC3)CC2)Oc2ccccc21 (stereo not given)	-21.7
